{"source": "paper PMC5014453", "about": "(Molecular Therapy. Nucleic Acids, 2016)", "key": {"[1]": {"test_system": "HBV (pUC18-HBV1.3 hydrodynamic injection)", "test": "Anti-HBV assay in an acute hepatitis B mouse model", "type": "in vivo, BALB/c mice", "settings": "acute hepatitis B mice, real-time PCR, n = 5; Tat-PNA-DR 5.05 mg/kg, 3TC 0.5 mg/kg"}, "[2]": {"test_system": "HBV proteins in HepG2.2.15 cells", "test": "Western blot of intracellular HBV proteins in HepG2.2.15 cells", "type": "cell-based, Hepatitis B virus", "settings": "HepG2.2.15 cell lysates, 3TC 20 μmol/l"}, "[3]": {"test_system": "HBV DNA and RNA in HepG2.2.15 cells", "test": "Southern and northern blot of intracellular HBV DNA and RNA in HepG2.2.15 cells", "type": "cell-based, Hepatitis B virus", "settings": "southern blot, 48 hours, 3TC 20 μmol/l", "outline": "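HepG2.2.15 cells grown in DMEM with 10% FBS, penicillin and streptomycin at 37 °C, 5% CO2, then exposed to test compound; 3TC control at 20 μmol/l. Total RNA TRIzol-extracted, run on 1.5% formaldehyde agarose gel, HBV RNAs probed with the DIG probe also used for Southern blot; GAPDH DIG probe as internal control.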"}}}
{"molecule": "Nc1ccn([C@@H]2CS[C@H](CO)O2)c(=O)n1", "note": "[3TC, lamivudine]", "values": [{"measurement": "average HBV DNA concentration in serum", "setting": "[1]", "value": "1.2 × 10^4 copies/ml"}, {"measurement": "intracellular HBV protein levels (HBsAg, HBV core protein, x protein, RT)", "setting": "[2]", "value": "did not affect the expression of any HBV viral proteins"}, {"measurement": "intracellular HBV DNA", "setting": "[3]", "value": "clearly inhibited the synthesis of HBV DNA"}]}
